m5-HT2A agonist: mouse Htr2a agonists via beta-arrestin recruitment, primary screen, cell-based, luminescence; 5-hydroxytryptamine receptor 2A (Mus musculus), P35363; CHO-K1 mHTR2A beta-arrestin complementation; percent of 30 µM serotonin response; activation, % at 7.6 µM; 360,000 compounds, 0.66% hits; AID 624169, 2012;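 active means activation above a run cutoff, the mean activation of all tested compounds plus 3 SD, cut at about 14% in these data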;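 further: 0% = plate median of compound wells and 100% = 30 µM serotonin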
CXCR6 block: CXCR6 receptor inhibitors, primary screen, cell-based, beta-arrestin, luminescence, CHO-K1 PathHunter, 1536-well | C-X-C chemokine receptor type 6 (Homo sapiens), O00574 | 360,000 compounds, 0.36% hits | inhibition, % at 20 µM; in the data active means inhibition above about 34%, passing the limit was not always enough;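 further: antagonist mode with CXCL16 agonist at 10 nM final; 0% = 10 nM CXCL16 with DMSO and 100% = unstimulated wells without agonist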
EBI2 antag: EBI2 receptor antagonists, beta-arrestin recruitment, primary screen, cell-based, luminescence, 7a,25-OHC stimulation, uHTS; G-protein coupled receptor 183 (Homo sapiens), P32249; 7a,25-OHC stimulated; inhibition, % at 5 µM; 360,000 compounds, 0.81% hits; AID 651636, 2012; in the data active means inhibition above about 38%;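 further: enzyme fragment complementation signal reports receptor beta-arrestin coupling in cells; 0% = agonist plus DMSO wells and 100% = wells without agonist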
CCR6 antagonist: CCR6 receptor antagonists, primary screen, cell-based, CHO-K1, luminescence, beta-arrestin, uHTS. C-C chemokine receptor type 6 (Homo sapiens), P51684. CHO-K1 CCR6 PathHunter beta-arrestin, CCL20-stimulated. inhibition, % at 20 µM. 340,000 compounds, 0.49% hits. AID 493098, 2011;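 active means compounds whose inhibition of the agonist-driven luminescence signal at 20 µM reaches about 50%, limit read from the data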;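 further: cells stimulated with CCL20 at 14 nM final; plate controls were DMSO with CCL20 for no effect and DMSO without agonist for full effect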
Target sequence (P51684 whole entry, looked up): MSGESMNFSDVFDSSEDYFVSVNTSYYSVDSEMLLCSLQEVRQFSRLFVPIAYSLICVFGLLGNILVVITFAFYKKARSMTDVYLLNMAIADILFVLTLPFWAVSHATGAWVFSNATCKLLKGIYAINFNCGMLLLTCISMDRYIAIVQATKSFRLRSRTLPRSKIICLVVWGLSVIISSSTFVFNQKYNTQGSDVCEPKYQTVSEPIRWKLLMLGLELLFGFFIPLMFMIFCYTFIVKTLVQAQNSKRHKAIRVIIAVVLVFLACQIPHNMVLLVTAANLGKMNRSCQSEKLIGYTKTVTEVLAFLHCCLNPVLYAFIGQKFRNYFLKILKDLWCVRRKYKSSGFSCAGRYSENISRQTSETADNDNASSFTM
APJ agonist: agonists of human apelin receptor APJ, primary screen, CHO-K1 cells, PathHunter beta-arrestin, luminescence. P35414. 0% DMSO wells, 100% apelin. activation, % at 20 µM. 330,000 compounds, 0.11% hits;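 active means activation more than six SD over the plate average, tested at 20 µM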;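 further: 0% = DMSO alone and 100% = apelin-13 at 10 nM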
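assay system = CHO-K1 APJ beta-arrestin complementation cell line | input = cell density 1000 per well | dosing = compound 20 µM once, DMSO 1% | timing = compound 90 min 25 °C, reagent 1 h | measured by = luminescence from split beta-galactosidase complementation, Galacton Star/Emerald II substrate | read-out basis = APJ agonist activity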
APJ antag: antagonists of human apelin receptor APJ, primary screen, CHO-K1 cells, beta-arrestin complementation, luminescence; inhibition, % at 20 µM; 330,000 compounds, 0.32% hits; AID 2521, 2010; P35414;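 active means inhibition above about 40% at 20 µM, limit read from the data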;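 further: cells challenged with 10 nM apelin-13 agonist together with compound; plate controls were apelin-13 plus DMSO wells for no effect and DMSO wells lacking apelin-13 for full effect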
OPRM1 ag: OPRM1 agonists via beta-arrestin recruitment, confirmation, counter-screen for mouse HTR2A agonist project, cell-based, luminescence, single concentration. U2OS OPRM1 beta-arrestin PathHunter; DMSO 0%, DAMGO 9.3 µM 100%. shares compounds with m5-HT2A agonist. activation, % at 9.3 µM. 2,300 compounds, 5.3% hits. AID 624380, 2012;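 active means mean activation above the mean of DMSO-only wells plus 3 SD, cut at about 0.5% in these data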
m5-HT2A ag conf: mouse HTR2A agonists, beta-arrestin recruitment, confirmation, cell-based, luminescence, CHO-K1 PathHunter, triplicate; activation, % at 7.6 µM; 2,300 compounds, 19% hits; DMSO 0%, 30 µM serotonin 100%; AID 624381, 2012; shares compounds with m5-HT2A agonist;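 active means mean activation across triplicates above the hit threshold derived in the original primary screen, cut at about 15% in these data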
The depositor's hits bear a star; . = no result given. A selection: hits, their analogues and other compounds. The true share with any hit is near 2.1%.

SMILES	m5-HT2A agonist	CXCR6 block	EBI2 antag	CCR6 antagonist	APJ agonist	APJ antag	OPRM1 ag	m5-HT2A ag conf
CCn1c(SCC(N)=O)nnc1-c1ccco1	7	-1	-5	-1	-4	-13	.	.
CC1=C(C(=O)OCc2ccccc2)C(c2ccccc2Br)NC(=O)N1 (centres undefined)	29*	-2	-5	-7	-2	-8	0	23*
O=C1CCN(Cc2ccccc2)CCN1[C@H](CO)Cc1ccccc1	2	2	4	2	2	7	.	.
O=C(NCC(=O)N1CCCCCCC1)c1cccc([N+](=O)[O-])c1	15*	-5	-8	12	2	12	-1	-1
CC(C)(C)OC(=O)NNC(=S)NC1CCCCC1	16*	0	-5	1	-2	-6	-1	3
COc1ccccc1N1CCN(C(=O)CSc2nc3ccccc3[nH]2)CC1	15*	-4	-2	6	2	-3	0	0
O=C(O)CC(CC(=O)Nc1ccc(-n2ccc(C(F)(F)F)n2)cc1)c1ccccc1 (centres undefined)	3	-8	-8	3	-2	2	.	.
Cn1nc(C(C)(C)C)cc1NC(=O)C1(C)CCN1C(=O)C1(c2ccccc2)CCCC1 (centres undefined)	10	11	4	.	.	.	.	.
O=C(CSc1cccc(C(F)(F)F)c1)N1CCN(S(=O)(=O)c2ccccc2)CC1	-9	0	16	7	0	26	.	.
O=C(CSc1nc2ccc(Nc3nc(N4CCOCC4)nc(N4CCOCC4)n3)cc2s1)Nc1ccccc1F	16*	-7	4	-9	16	-35	0	-2
COc1ccc(S(=O)(=O)N2CCOC2CNC(=O)C(=O)NCCc2ccccc2)cc1 (centres undefined)	46*	3	-3	4	-2	-4	0	9
CCC(=O)N1CCN(c2c(Cl)cccc2[N+](=O)[O-])CC1	-4	4	-3	18	-2	-18	.	.
COc1cc(/C=N/NC(=O)CC(=O)NC2CCCCC2)ccc1O	16*	1	-3	2	-1	-5	0.9*	5
C=C1C(=O)O[C@@H]2[C@H]1CC[C@H](C)[C@]1(O)CCC(=O)[C@@]21C	7	-6	-2	5	-4	9	.	.
O=C(Nc1ncccn1)C1c2ccccc2Oc2ccccc21	3	-1	-5	11	-2	11	.	.
COc1ccc(OC)c(NC(=S)N(CCc2c(C)[nH]c3ccc(C)cc23)Cc2cccs2)c1	20*	4	30	0	-2	4	-1	4
CC(=O)C1=C(O)C(=O)N(c2ccc(O)cc2)C1c1ccc(Cl)cc1 (centres undefined)	2	-12	-1	1	-4	6	.	.
COc1ccc(N(C(=O)c2snc(C(N)=O)c2N)C(C(=O)NC2CCCC2)c2ccc(F)cc2)c(OC)c1 (centres undefined)	9	-5	22	2	-2	6	.	.

Screening results as filed in PubChem BioAssay.
